Blank lines part the entries; values can stand above or below the molecule they belong to. Activity calls are given as the source filed them. The rule behind the calls is not given here.
Legend:
Histamine H3 receptor [1] = molecular target: Histamine H3 receptor (Homo sapiens, UniProt Q9Y5N1); assay: Displacement of [3H]-Nalpha-methylhistamine from human histamine H3 receptor expressed in CHO cells after 4 hrs by scintillation proximity assay; assay type: cell-based
Method in brief: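 Membranes from CHO cells stably expressing human H3 receptor, in 50 mM Tris–HCl pH 7.4, 5 mM MgCl2, 0.1% BSA, 10 µg protein/well; ~1 nM final [3H]-N-alpha-methylhistamine; compounds 0.01 nM–30 µM; SPA beads; 4 h room temperature, dark; nonspecific binding with 10 µM clobenpropit; scintillation counting. Assay-to-assay variation typically within 2.5-fold.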

Histamine H3 receptor [2] = molecular target: Histamine H3 receptor (Rattus norvegicus, UniProt Q9QYN8); assay: Displacement of [3H]-Nalpha-methylhistamine from rat histamine H3 receptor expressed in CHO-A3 cells after 4 hrs by scintillation proximity assay; assay type: cell-based
Sequence of Histamine H3 receptor (Rattus norvegicus, UniProt Q9QYN8) (Q9QYN8 whole entry): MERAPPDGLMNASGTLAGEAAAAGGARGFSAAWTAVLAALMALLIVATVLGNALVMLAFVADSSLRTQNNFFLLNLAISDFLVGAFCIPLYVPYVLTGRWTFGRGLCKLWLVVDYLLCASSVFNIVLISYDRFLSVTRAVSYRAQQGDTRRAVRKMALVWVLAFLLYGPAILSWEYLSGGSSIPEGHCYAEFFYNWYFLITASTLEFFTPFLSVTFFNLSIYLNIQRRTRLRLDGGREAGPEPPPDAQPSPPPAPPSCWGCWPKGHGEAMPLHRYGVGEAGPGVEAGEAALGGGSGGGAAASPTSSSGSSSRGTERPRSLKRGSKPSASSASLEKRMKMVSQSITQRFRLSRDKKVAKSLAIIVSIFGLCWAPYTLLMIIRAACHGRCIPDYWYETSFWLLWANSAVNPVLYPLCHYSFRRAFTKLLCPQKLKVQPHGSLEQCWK
Method in brief: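 Rat H3 receptor in pIRES-neo3 stably transfected into CHO-A3 cells, clonally selected; washed membranes in Tris–HCl pH 7.4, 5 mM MgCl2, 0.1% BSA, 10 µg protein/well; ~1 nM final [3H]-N-alpha-methylhistamine, compounds 0.01 nM–30 µM, SPA beads, 4 h room temperature, dark; nonspecific with 10 µM clobenpropit; scintillation counting.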

[3] = Clearance in Sprague-Dawley rat at 1 mg/kg, iv; assay type: ADME, organism-based; parameters: dose 1 mg/kg, route intravenous; settings: in vivo
Method in brief: (§1)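 Adult male Sprague–Dawley rats (275–350 g). iv dosing via lateral tail vein (3% DMSO/30% Solutol/67% PBS or 100% saline); oral gavage after overnight fast (Tween 80/propylene carbonate/propylene glycol, saline, or 2% HCl–water). Seven serial tail-vein blood samples over 6 or 24 h; plasma protein-precipitated with acetonitrile, LC–MS/MS; noncompartmental parameters.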

[4] = AUC (0 to t) in Sprague-Dawley rat at 5 mg/kg, po; assay type: ADME, organism-based; parameters: dose 5 mg/kg, route oral; settings: plasma; method in brief: as §1
[5] = Cmax in Sprague-Dawley rat at 5 mg/kg, po; assay type: ADME, organism-based; parameters: dose 5 mg/kg, route oral; settings: in vivo; method in brief: as §1
[6] = Oral bioavailability in Sprague-Dawley rat at 5 mg/kg; assay type: ADME, organism-based; settings: in vivo; method in brief: as §1
[7] = Ratio of drug level in brain to plasma in Sprague-Dawley rat at 5 mg/kg, po at 6 hrs; assay type: ADME, organism-based; parameters: dose 5 mg/kg, route oral; settings: read-out: BPR
Method in brief: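 Brain-to-plasma ratio from the 6 h time point after 5 mg/kg po dosing in Sprague–Dawley rats; plasma drug measured by LC–MS/MS after acetonitrile protein precipitation.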

[8] = molecular target: Histamine H3 receptor (Rattus norvegicus) (UniProt Q9QYN8); assay: Antagonist activity at histamine H3 receptor on rat cortex membrane by [35S]GTPgammaS binding assay; assay type: functional, tissue-based
Sequence of Histamine H3 receptor (Rattus norvegicus) (Q9QYN8 whole entry): as above

[9] = molecular target: Histamine H3 receptor (Rattus norvegicus) (UniProt Q9QYN8); assay: Inverse agonist activity at histamine H3 receptor on rat cortex membrane by [35S]GTPgammaS binding assay; assay type: functional
[10] = molecular target: Voltage-gated inwardly rectifying potassium channel KCNH2 (Homo sapiens, UniProt Q12809); assay: Inhibition of human ERG by patch clamp assay
Sequence of Voltage-gated inwardly rectifying potassium channel KCNH2 (Q12809 whole entry): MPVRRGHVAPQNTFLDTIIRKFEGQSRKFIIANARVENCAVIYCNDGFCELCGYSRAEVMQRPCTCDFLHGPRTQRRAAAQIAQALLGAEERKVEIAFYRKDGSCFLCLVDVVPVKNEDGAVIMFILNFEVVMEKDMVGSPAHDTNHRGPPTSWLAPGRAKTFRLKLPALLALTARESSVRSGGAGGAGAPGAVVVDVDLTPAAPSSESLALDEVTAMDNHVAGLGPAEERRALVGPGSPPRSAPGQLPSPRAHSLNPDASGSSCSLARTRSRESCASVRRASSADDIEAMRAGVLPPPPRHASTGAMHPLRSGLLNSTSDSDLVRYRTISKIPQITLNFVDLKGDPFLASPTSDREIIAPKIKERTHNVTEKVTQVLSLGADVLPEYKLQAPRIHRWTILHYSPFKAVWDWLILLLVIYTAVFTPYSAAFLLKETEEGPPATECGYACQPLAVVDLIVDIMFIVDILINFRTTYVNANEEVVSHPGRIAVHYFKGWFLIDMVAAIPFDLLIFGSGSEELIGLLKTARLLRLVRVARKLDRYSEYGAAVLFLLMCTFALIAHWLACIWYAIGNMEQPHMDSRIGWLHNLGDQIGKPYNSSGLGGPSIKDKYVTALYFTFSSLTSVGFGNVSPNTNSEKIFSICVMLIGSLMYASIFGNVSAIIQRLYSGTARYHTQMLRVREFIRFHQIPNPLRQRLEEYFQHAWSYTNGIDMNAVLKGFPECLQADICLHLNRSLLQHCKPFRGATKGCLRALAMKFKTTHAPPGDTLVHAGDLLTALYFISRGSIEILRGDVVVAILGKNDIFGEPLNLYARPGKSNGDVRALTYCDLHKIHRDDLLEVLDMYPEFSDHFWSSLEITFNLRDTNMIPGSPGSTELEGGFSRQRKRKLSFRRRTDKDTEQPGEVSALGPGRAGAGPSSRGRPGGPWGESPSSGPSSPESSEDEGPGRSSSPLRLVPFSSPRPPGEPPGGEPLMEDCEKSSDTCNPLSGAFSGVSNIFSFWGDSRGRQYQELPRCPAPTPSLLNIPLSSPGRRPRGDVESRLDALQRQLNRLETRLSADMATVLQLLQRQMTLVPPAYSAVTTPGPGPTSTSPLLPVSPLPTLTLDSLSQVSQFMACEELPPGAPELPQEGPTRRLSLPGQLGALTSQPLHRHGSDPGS
Method in brief: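 hERG inhibition measured in a patch clamp assay.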

[11] = Plasma protein binding in mouse at 5 uM after 1 hr by LC-MS/MS analysis; assay type: ADME, cell-free; settings: read-out: PPB (converted)
[12] = Plasma protein binding in rat at 5 uM after 1 hr by LC-MS/MS analysis; assay type: ADME, cell-free; settings: read-out: PPB (converted)
[13] = Plasma protein binding in dog at 5 uM after 1 hr by LC-MS/MS analysis; assay type: ADME, cell-free, Canis lupus familiaris; settings: read-out: PPB (converted)
[14] = Plasma protein binding in human at 5 uM after 1 hr by LC-MS/MS analysis; assay type: ADME, cell-free; settings: read-out: PPB (converted)
[15] = Fraction unbound in rat brain homogenate; assay type: ADME, tissue-based
[16] = Solubility of the compound in water; assay type: physicochemical; settings: buffer
Salmonella typhimurium = assay: Genotoxicity against Salmonella typhimurium by AMES test; assay type: toxicity, organism-based; settings: salmonella enterica subsp. enterica serovar typhimurium
Rattus norvegicus [17] = assay: Antidipsogenic activity in ip dosed Harlan Long Evans rat assessed as inhibition of RAMH-induced water drinking; assay type: functional
Method in brief: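 Water drinking for 30 min beginning 20 min after RAMH (10 mg/kg ip); test compound in saline given beforehand. Per-rat percent inhibition normalized to RAMH group mean drinking; group means compared by one-way ANOVA with Dunnett's test versus RAMH group.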

Rattus norvegicus [18] = assay: Wake promoting activity in ip dosed rat assessed as increased wake activity after 4 hrs; assay type: functional, organism-based
Rattus norvegicus [19] = assay: Wake promoting activity in rat assessed as cumulative wake time at 10 mg/kg, ip after 4 hrs (reference value: 76+/-6 mins); assay type: functional; settings: route intraperitoneal
Rattus norvegicus [20] = assay: Wake promoting activity in rat assessed as cumulative wake time at 30 mg/kg, ip after 4 hrs (reference value: 76+/-6 mins); assay type: functional; settings: route intraperitoneal
Rattus norvegicus [21] = assay: Toxicity in rat assessed as rat assessed as sleep rebound up to 30 mg/kg, ip up to 22 hrs; assay type: organism-based; parameters: dose 30 mg/kg, route intraperitoneal; settings: in vivo
Method in brief: (§2)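 Rats implanted for chronic EEG/EMG recording, dosed ip up to 30 mg/kg; EEG monitored for adverse activity, and sleep after the wake period scored for rebound up to 22 h post-dose.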

Rattus norvegicus [22] = assay: Toxicity in rat assessed as rat assessed as adverse EEG activity up to 30 mg/kg, ip; assay type: organism-based; parameters: dose 30 mg/kg, route intraperitoneal; settings: in vivo; method in brief: as §2
Caco-2 = assay: Permeability across human Caco2 cells; assay type: ADME, cell-based
[23] = Half life in Sprague-Dawley rat at 1 mg/kg, iv; assay type: ADME, organism-based; parameters: dose 1 mg/kg, route intravenous; settings: in vivo; method in brief: as §1
[24] = Volume of distribution in Sprague-Dawley rat at 1 mg/kg, iv; assay type: ADME, organism-based; parameters: dose 1 mg/kg, route intravenous; settings: in vivo; method in brief: as §1
Histamine H1 receptor = Histamine H1 receptor (Homo sapiens, UniProt P35367); assay: Binding affinity to human histamine H1 receptor
Sequence of Histamine H1 receptor (P35367 whole entry): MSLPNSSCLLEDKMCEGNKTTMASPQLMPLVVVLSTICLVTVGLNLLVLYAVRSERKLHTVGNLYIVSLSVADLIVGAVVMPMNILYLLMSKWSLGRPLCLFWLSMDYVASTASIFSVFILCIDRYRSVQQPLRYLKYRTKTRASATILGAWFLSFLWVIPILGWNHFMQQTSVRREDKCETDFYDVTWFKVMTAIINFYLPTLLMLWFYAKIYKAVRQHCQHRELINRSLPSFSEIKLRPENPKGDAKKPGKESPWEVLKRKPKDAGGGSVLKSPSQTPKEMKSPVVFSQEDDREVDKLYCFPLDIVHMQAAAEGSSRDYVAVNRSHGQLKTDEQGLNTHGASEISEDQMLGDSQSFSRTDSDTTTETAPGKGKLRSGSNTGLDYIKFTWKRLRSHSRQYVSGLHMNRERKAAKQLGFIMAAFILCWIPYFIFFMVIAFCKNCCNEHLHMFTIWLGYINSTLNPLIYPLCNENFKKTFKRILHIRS

Histamine H2 receptor = Histamine H2 receptor (Homo sapiens, UniProt P25021); assay: Binding affinity to human histamine H2 receptor
Sequence of Histamine H2 receptor (P25021 whole entry): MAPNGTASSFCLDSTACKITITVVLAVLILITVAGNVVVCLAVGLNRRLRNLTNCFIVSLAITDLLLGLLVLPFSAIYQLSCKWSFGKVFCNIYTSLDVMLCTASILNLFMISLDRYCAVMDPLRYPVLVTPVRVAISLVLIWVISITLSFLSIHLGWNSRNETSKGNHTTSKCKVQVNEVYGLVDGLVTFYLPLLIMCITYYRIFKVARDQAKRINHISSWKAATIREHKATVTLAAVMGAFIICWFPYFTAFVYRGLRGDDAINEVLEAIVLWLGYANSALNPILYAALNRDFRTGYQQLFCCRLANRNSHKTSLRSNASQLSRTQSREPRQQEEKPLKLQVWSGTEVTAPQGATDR

Histamine H4 receptor = Histamine H4 receptor (Homo sapiens, UniProt Q9H3N8); assay: Binding affinity to human histamine H4 receptor
[25] = Half life in human liver microsomes; assay type: ADME, Microsome
[26] = Half life in mouse liver microsomes; assay type: ADME, Microsome
[27] = Half life in rat liver microsomes; assay type: ADME, Microsome
[28] = Half life in monkey liver microsomes; assay type: ADME, Macaca mulatta, Microsome; settings: rhesus monkey
Cytochrome P450 1A2 = molecular target: T1, Cytochrome P450 1A2 (Homo sapiens, UniProt P05177); assay: Inhibition of CYP1A2; assay type: ADME
T1 sequence (P05177 whole entry): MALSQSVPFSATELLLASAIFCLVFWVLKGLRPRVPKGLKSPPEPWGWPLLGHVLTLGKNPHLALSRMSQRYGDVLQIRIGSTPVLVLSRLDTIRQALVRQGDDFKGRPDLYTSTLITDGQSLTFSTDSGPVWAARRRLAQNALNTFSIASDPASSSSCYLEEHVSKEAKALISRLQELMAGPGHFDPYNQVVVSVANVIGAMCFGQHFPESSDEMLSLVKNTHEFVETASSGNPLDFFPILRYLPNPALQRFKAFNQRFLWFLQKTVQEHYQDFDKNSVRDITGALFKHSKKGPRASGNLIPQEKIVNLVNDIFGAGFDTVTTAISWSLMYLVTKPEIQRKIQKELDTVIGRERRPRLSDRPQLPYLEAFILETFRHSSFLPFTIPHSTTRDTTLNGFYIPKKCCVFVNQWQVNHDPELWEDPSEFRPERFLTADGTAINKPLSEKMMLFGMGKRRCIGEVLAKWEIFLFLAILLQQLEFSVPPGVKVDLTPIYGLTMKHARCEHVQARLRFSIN

Cytochrome P450 2C9 = Cytochrome P450 2C9 (Homo sapiens, UniProt P11712); assay: Inhibition of CYP2C9; assay type: ADME
Sequence of Cytochrome P450 2C9 (P11712 whole entry): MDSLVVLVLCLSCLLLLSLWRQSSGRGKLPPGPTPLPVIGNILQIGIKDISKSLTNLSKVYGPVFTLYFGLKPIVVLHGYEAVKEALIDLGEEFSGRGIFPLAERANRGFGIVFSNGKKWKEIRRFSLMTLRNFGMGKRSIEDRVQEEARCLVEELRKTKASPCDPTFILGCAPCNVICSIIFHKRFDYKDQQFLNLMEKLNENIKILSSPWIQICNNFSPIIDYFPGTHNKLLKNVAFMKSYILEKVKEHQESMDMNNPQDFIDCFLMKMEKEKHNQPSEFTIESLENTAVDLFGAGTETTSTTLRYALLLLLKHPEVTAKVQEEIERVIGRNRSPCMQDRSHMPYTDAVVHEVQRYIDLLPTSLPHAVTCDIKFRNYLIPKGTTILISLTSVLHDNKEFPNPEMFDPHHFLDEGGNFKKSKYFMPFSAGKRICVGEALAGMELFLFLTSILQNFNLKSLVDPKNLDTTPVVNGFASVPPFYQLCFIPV

Cytochrome P450 2C19 = Cytochrome P450 2C19 (Homo sapiens, UniProt P33261); assay: Inhibition of CYP2C19; assay type: ADME
Sequence of Cytochrome P450 2C19 (P33261 whole entry): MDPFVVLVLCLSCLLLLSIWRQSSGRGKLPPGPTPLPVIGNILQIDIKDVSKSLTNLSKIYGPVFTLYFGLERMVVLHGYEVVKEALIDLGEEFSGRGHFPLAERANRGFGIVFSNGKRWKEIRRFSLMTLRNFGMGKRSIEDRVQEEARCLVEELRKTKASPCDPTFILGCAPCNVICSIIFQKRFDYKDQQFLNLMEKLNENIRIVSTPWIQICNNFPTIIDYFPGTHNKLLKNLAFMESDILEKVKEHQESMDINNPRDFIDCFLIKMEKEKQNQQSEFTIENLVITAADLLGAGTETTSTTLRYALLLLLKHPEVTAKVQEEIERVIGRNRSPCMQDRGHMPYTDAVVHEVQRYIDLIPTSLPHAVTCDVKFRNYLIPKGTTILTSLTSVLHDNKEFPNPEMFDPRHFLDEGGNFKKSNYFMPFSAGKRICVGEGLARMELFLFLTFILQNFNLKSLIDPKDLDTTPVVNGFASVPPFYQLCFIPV

Cytochrome P450 2D6 = Cytochrome P450 2D6 (Homo sapiens, UniProt P10635); assay: Inhibition of CYP2D6; assay type: ADME
Sequence of Cytochrome P450 2D6 (P10635 whole entry): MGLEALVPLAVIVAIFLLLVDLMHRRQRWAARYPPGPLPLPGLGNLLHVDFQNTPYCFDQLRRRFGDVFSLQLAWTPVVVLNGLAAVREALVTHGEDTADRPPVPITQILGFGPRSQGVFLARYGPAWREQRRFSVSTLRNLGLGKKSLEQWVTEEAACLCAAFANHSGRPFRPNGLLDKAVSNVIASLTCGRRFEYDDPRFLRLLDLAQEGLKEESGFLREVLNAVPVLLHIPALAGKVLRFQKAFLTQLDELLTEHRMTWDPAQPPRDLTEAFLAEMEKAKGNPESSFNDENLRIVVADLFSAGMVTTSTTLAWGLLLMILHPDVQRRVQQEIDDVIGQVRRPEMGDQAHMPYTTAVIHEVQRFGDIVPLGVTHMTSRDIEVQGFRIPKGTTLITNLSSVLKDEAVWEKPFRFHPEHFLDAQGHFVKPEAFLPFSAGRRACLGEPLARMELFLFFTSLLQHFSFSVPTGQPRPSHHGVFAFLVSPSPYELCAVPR

Cytochrome P450 3A4 = Cytochrome P450 3A4 (Homo sapiens, UniProt P08684); assay: Inhibition of CYP3A4; assay type: ADME
Sequence of Cytochrome P450 3A4 (P08684 whole entry): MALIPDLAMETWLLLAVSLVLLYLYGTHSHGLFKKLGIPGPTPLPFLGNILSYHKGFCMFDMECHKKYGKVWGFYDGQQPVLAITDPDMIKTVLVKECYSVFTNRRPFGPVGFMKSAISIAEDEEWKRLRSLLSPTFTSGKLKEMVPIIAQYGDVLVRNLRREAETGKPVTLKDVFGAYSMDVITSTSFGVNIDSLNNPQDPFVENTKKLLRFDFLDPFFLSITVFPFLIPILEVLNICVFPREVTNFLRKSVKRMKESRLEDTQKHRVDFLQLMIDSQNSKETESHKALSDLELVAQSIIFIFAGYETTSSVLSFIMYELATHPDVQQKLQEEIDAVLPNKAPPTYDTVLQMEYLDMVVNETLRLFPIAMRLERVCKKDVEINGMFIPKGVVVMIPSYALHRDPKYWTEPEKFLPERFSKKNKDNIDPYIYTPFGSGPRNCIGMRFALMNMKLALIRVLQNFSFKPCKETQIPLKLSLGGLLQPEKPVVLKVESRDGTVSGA

Sequence of Histamine H3 receptor (Homo sapiens, UniProt Q9Y5N1) (Q9Y5N1 whole entry): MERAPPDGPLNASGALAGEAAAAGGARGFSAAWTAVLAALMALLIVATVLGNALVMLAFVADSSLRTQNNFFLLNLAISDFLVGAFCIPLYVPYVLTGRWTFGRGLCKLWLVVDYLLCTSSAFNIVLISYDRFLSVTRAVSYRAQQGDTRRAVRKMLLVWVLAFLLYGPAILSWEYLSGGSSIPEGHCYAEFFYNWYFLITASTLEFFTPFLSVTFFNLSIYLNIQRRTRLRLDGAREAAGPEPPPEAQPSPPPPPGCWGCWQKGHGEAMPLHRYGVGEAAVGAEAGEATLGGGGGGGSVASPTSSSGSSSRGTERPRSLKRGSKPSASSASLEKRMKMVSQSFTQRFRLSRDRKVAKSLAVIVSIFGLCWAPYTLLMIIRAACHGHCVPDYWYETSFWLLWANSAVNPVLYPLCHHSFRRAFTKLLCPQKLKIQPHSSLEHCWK

SMILES: C[C@@H](COc1ccc(-c2cn[nH]c(=O)c2)cc1)CN1CCCCC1
Ki (Histamine H3 receptor [1]): 47 nM
Ki (Histamine H3 receptor [2]): 131 nM

SMILES: COc1cn[nH]c(=O)c1-c1ccc(OCCCN2CCC[C@H]2C)cc1
Ki (Histamine H3 receptor [1]): 20 nM
Ki (Histamine H3 receptor [2]): 62 nM

SMILES: C[C@@H]1CCCN1CCCOc1ccc(-c2cn[nH]c(=O)c2)cc1
Ki (Histamine H3 receptor [1]): 3 nM
Ki (Histamine H3 receptor [2]): 9 nM
clearance [3]: 10 mL/min/kg
AUC(0-t) [4]: 1290 ng·h/mL
Cmax [5]: 401 ng/mL
bioavailability [6]: 22%
Kp at 6 h [7]: 1.8
Activity [8]: Active
Activity [9]: Active
IC50 [10]: 10000 nM
fraction unbound at 1 h, 5 µM [11]: 0.8
fraction unbound at 1 h, 5 µM [12]: 0.8
fraction unbound at 1 h, 5 µM [13]: 0.8
fraction unbound at 1 h, 5 µM [14]: 0.8
fraction unbound [15]: 0.45
solubility [16]: soluble
Activity (Salmonella typhimurium): Non-toxic
ED50 (Rattus norvegicus [17]): 0.03 mg/kg
Activity (Rattus norvegicus [18]): Dose-dependent effect
Time (Rattus norvegicus [19]): 191 min
Activity (Rattus norvegicus [20]): 95%
Activity (Rattus norvegicus [21]): Non-toxic
Activity (Rattus norvegicus [22]): Non-toxic
permeability (Caco-2): permeable

SMILES: C[C@H](COc1ccc(-c2cn[nH]c(=O)c2)cc1)CN1CCC[C@H]1C
Ki (Histamine H3 receptor [2]): 4 nM
half-life [23]: 126 min
Vd [24]: 3.9 L/kg
clearance [3]: 21 mL/min/kg
AUC(0-t) [4]: 762 ng·h/mL
Cmax [5]: 187 ng/mL
bioavailability [6]: 24%
Kp at 6 h [7]: 6.2
Ki (Histamine H1 receptor): > 10000 nM
Ki (Histamine H2 receptor): > 10000 nM
Ki (Histamine H4 receptor): > 10000 nM
half-life [25]: > 40 min
half-life [26]: > 40 min
half-life [27]: > 40 min
half-life [28]: > 40 min
IC50 (Cytochrome P450 1A2): > 30000 nM
IC50 (Cytochrome P450 2C9): > 30000 nM
IC50 (Cytochrome P450 2C19): > 30000 nM
IC50 (Cytochrome P450 2D6): > 30000 nM
IC50 (Cytochrome P450 3A4): > 30000 nM

SMILES: C[C@H](COc1ccc(-c2cn[nH]c(=O)c2)cc1)CN1CCCCC1
Ki (Histamine H3 receptor [1]): 25 nM
Ki (Histamine H3 receptor [2]): 34 nM

SMILES: C[C@@H](COc1ccc(-c2cn[nH]c(=O)c2)cc1)CN1CCC[C@H]1C
Ki (Histamine H3 receptor [2]): 43 nM

Now from value to molecule:

Ki (Histamine H3 receptor [1]): 10 nM
Ki (Histamine H3 receptor [2]): 19 nM
SMILES: COCn1ncc(OC)c(-c2ccc(OCCCN3CCC[C@H]3C)cc2)c1=O

Ki (Histamine H3 receptor [1]): 5 nM
Ki (Histamine H3 receptor [2]): 13 nM
SMILES: COCn1ncc(-c2ccc(OCCCN3CCC[C@H]3C)cc2)c(OC)c1=O

Ki (Histamine H3 receptor [1]): 4 nM
Ki (Histamine H3 receptor [2]): 14 nM
half-life [23]: 24 min
Vd [24]: 3.2 L/kg
clearance [3]: 93 mL/min/kg
AUC(0-t) [4]: 42 ng·h/mL
Cmax [5]: 53 ng/mL
bioavailability [6]: 6%
Ki (Histamine H1 receptor): > 10000 nM
Ki (Histamine H2 receptor): > 10000 nM
Ki (Histamine H4 receptor): > 10000 nM
half-life [25]: > 40 min
half-life [26]: > 40 min
half-life [27]: > 40 min
half-life [28]: > 40 min
IC50 (Cytochrome P450 1A2): > 30000 nM
IC50 (Cytochrome P450 2C9): > 30000 nM
IC50 (Cytochrome P450 2C19): > 30000 nM
IC50 (Cytochrome P450 2D6): > 30000 nM
IC50 (Cytochrome P450 3A4): > 30000 nM
SMILES: COCn1ncc(-c2ccc(OCCCN3CCC[C@H]3C)cc2)cc1=O
